Converted amounts (≈) assume the structure as drawn.
Assays:
[1] = target: T1, ATP-dependent translocase ABCB1 (Homo sapiens, UniProt P08183); assay: Inhibition of P-gp overexpressed in human MDA435/LCC6MDR cells assessed as accumulation of doxorubicin after 150 mins by fluorescence spectrophotometric analysis; format: cell-based; settings: 2.5 h
Summary of the method: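 1 × 10⁶ LCC6MDR or LCC6 cells incubated with 20 μM DOX and graded modulator for 150 min at 37 °C, with 0.4% DMSO as negative control. Cells washed and lysed in 0.75 M HCl, 0.2% Triton X-100 in isopropanol. DOX fluorescence read at ex 460/em 610 nm. N = 2–5.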

[2] = target: Multidrug resistance-associated protein 1 (Homo sapiens, UniProt P33527); assay: Inhibition of MRP1-mediated doxorubicin resistance in human 2008/MRP1 cells assessed as fold decrease in doxorubicin IC50 for cytotoxic activity at 0.5 uM after 5 days by MTS assay relative to parental cell; format: cell-based; settings: 2008/mrp1, 120 h
Chain of Multidrug resistance-associated protein 1 (P33527 whole entry): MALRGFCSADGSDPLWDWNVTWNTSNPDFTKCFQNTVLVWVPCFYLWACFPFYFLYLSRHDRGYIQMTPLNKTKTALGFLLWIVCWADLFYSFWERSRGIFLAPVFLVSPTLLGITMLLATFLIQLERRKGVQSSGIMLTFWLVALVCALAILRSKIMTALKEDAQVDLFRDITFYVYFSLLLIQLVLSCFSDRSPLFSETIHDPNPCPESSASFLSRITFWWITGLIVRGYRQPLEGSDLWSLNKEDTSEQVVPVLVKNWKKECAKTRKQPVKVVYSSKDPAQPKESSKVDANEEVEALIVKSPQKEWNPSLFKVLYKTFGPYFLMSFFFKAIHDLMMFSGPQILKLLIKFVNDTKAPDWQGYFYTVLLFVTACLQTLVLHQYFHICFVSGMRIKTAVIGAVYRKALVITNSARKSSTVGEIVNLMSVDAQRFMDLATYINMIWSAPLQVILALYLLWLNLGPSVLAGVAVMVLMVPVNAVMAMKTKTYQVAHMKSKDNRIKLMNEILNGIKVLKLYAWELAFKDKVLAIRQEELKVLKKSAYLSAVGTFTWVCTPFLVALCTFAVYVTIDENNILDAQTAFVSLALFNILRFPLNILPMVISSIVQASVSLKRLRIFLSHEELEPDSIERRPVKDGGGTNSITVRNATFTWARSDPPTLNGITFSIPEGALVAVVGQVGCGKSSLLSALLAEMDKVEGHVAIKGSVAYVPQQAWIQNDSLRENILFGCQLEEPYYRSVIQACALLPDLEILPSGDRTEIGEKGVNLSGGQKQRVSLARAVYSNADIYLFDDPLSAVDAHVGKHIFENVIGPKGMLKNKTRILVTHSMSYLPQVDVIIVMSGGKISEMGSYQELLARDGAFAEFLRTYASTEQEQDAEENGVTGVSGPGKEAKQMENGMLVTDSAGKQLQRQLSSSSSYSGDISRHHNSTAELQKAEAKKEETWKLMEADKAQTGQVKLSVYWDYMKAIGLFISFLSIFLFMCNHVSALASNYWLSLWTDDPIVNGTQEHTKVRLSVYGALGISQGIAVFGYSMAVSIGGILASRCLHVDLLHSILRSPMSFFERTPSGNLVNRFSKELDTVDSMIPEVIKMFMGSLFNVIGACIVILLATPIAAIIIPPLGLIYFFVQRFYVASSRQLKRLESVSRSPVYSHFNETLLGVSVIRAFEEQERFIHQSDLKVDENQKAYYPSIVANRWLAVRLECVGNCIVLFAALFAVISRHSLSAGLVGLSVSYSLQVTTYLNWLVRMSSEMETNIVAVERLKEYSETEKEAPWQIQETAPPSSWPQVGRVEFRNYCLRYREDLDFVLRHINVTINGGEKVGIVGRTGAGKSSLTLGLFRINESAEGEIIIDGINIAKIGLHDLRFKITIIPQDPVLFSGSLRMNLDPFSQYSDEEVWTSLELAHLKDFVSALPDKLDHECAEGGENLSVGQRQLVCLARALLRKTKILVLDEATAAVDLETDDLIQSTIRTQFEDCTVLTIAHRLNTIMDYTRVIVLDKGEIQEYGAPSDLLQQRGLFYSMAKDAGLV

[3] = Reversal of P-gp-mediated mitoxantrone-resistance in human LCC6MDR cells after 5 days by MTS assay; format: cell-based; settings: 120 h
[4] = target: T1, ATP-dependent translocase ABCB1; assay: Competitive inhibition of P-gp overexpressed in human MDA435/LCC6MDR cells assessed as accumulation of doxorubicin by Dixon plot analysis; format: cell-based
[5] = Reversal of P-gp-mediated doxorubicin-resistance in human LCC6MDR cells after 5 days by MTS assay; format: cell-based; settings: 120 h
[6] = species: Homo sapiens; assay: Inhibition of P-gp-mediated paclitaxel resistance in human LCC6MDR cells assessed as fold decrease in paclitaxel IC50 for cytotoxic activity at 1 uM after 5 days by MTS assay relative to parental cells; format: cell-based
[7] = Reversal of P-gp-mediated vinblastin-resistance in human LCC6MDR cells after 5 days by MTS assay; format: cell-based; settings: 120 h
[8] = Reversal of P-gp-mediated vincristine-resistance in human LCC6MDR cells after 5 days by MTS assay; format: cell-based; settings: 120 h
[9] = species: Homo sapiens; assay: Reduction in P-gp-mediated drug uptake in human MDA435/LCC6MDR cells at 10 uM for 120 mins by HPLC analysis relative to parental cells; format: cell-based
Summary of the method: (§1)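 7.5 × 10⁶ LCC6 or LCC6MDR cells in 5 mL DMEM incubated with compound at 10 or 100 μM for 120 min at 37 °C. Cells washed, lysed by freeze–thaw in acetonitrile with 20% formic acid, and processed. Compound quantified by normal-phase HPLC-UV at 315 nm against a chloroform calibration curve of 0.25–25 μg/mL. N = 1–2.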

[10] = test system: MDR; assay: Cytotoxicity against human MDA435/LCC6MDR cells expressing MDR after 72 hrs; format: functional, cell-based
Summary of the method: (§2)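 Cells seeded at 1 × 10⁴ per well in supplemented DMEM and given graded doses of dimer for 72 h at 37 °C, 5% CO₂. Survival measured and IC50 derived. N = 1–3 independent experiments, mean ± SEM.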

[11] = species: Homo sapiens; assay: Reduction in P-gp-mediated drug uptake in human MDA435/LCC6MDR cells at 100 uM for 120 mins by HPLC analysis relative to parental cells; format: cell-based; summary of the method: as §1
[12] = target: P-gp (ABCB1) (Homo sapiens, UniProt P08183); assay: Increase in human P-gp ATPase activity at 200 uM by luciferase assay relative to basal level; settings: read-out: FC
Chain of P-gp (ABCB1) (P08183 whole entry): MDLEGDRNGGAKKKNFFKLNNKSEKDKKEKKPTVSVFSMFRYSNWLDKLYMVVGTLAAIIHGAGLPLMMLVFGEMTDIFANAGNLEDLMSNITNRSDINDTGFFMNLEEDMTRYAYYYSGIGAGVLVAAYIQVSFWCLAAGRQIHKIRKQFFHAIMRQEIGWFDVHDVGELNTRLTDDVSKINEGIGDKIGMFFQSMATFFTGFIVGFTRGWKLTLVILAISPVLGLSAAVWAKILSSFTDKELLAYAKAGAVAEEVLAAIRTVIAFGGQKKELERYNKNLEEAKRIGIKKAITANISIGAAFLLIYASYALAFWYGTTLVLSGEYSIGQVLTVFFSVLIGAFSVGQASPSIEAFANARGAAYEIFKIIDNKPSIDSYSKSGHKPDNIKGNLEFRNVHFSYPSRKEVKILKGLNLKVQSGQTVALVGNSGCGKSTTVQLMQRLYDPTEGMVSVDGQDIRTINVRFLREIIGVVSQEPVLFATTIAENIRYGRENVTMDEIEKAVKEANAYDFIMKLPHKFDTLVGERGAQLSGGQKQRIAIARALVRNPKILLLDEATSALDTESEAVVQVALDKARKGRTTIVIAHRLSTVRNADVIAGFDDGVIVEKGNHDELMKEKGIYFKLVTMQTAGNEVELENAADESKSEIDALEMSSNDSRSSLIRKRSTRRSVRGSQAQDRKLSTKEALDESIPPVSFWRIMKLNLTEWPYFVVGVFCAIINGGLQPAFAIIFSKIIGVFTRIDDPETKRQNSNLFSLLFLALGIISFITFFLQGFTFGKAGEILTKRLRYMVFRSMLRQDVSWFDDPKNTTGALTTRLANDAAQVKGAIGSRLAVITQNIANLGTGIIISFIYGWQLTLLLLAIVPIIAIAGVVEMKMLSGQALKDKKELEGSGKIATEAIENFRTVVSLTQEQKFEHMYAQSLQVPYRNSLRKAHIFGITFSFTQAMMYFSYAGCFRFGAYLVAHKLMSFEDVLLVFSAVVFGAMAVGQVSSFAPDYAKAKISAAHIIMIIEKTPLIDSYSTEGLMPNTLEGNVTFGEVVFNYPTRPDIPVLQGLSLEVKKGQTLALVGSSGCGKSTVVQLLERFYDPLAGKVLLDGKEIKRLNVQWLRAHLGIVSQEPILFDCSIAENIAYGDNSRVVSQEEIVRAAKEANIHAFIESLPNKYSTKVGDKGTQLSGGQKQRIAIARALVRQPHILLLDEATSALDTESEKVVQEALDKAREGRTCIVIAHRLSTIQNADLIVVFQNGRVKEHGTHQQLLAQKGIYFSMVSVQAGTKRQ
Summary of the method: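 Human P-gp membrane fraction (about 25 μg) incubated with compound at 200 μM, 0.5% DMSO basal or 100 μM vanadate. Reaction started with 5 mM MgATP, 1 h at 37 °C. Remaining ATP read by luciferase luminescence after 20 min at room temperature. Activity normalized to basal and given as stimulation fold. N = 2.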

[13] = species: Homo sapiens; assay: Inhibition of P-gp-mediated paclitaxel resistance in human LCC6MDR cells assessed as fold decrease in paclitaxel IC50 for cytotoxic activity at 0.5 uM after 5 days by MTS assay relative to parental cells; format: cell-based
[14] = Reversal of P-gp-mediated paclitaxel-resistance in human LCC6MDR cells after 5 days by MTS assay; format: cell-based; settings: 120 h
[15] = test system: L929; assay: Cytotoxicity against mouse L929 cells after 72 hrs; format: cell-based; settings: L929, 72 h; summary of the method: as §2
[16] = target: T2, Broad substrate specificity ATP-binding cassette transporter ABCG2 (Homo sapiens, UniProt Q9UNQ0); assay: Inhibition of BCRP-mediated topotecan resistance in human HEK293/R2 cells assessed as fold decrease in topotecan IC50 for cytotoxic activity at 0.5 uM after 5 days by MTS assay relative to parental cell; format: cell-based; settings: hek293/r2, 120 h
T2 sequence (Q9UNQ0 whole entry): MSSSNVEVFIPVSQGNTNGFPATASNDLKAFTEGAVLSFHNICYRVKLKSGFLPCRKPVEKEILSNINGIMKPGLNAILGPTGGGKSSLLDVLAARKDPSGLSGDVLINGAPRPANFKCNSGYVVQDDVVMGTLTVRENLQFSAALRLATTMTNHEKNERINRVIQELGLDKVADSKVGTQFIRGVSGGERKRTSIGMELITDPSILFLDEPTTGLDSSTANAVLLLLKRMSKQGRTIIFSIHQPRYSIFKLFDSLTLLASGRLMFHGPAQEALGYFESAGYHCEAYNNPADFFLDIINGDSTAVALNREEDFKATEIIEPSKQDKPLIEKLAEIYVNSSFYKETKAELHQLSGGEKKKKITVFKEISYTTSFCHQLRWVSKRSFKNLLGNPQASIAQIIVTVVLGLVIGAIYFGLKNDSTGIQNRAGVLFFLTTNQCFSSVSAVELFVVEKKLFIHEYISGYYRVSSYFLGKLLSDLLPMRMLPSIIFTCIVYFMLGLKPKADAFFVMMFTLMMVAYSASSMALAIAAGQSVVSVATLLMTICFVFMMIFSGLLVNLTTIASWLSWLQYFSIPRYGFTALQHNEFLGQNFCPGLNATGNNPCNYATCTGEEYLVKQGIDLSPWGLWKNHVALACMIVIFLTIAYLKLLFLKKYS
Summary of the method: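 Viability read by MTS. Topotecan IC50 taken from dose-response curves. Fold change = IC50 without modulator / IC50 with modulator. Parental HEK293/pcDNA3.1 tested for reference. N = 2−4 independent experiments, mean ± SEM.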

[17] = Cytotoxicity against human LCC-6 cells after 72 hrs; format: functional, cell-based; settings: LCC-6, 72 h; summary of the method: as §2
[18] = target: T1, ATP-dependent translocase ABCB1; assay: Competitive inhibition of P-gp overexpressed in human MDA435/LCC6MDR cells assessed as accumulation of doxorubicin by Lineweaver-Burk plot analysis; format: cell-based
[19] = Therapeutic index, ratio of IC50 for L929 cells to EC50 for reversing paclitaxel resistance in human MDA435/LCC6MDR cells; format: cell-based; settings: L929 cells (IC50) and MDA435/LCC6MDR cells (EC50)
[20] = Reversal of P-gp-mediated daunorubicin-resistance in human LCC6MDR cells after 5 days by MTS assay; format: cell-based; settings: 120 h

T1 sequence (P08183 whole entry): as the sequence (P08183 whole entry) above

Row | MIC [1] [µM] | inhibition (INH) [1] | Compound | Ratio [6] | IC50 [10] [nM] | Ratio [13] | EC50 [14] [nM] | IC50 [15] [µM] | IC50 [17] [µM] | selectivity ratio [19] | further results
1 | 8 (≈ 3.64 µg/mL) | Dose-dependent effect | COc1ccc(CCN(C)CCCC(C#N)(c2ccc(OC)c(OC)c2)C(C)C)cc1OC (stereo not given) |  |  |  |  |  |  |  | 
2 | 0.5 (≈ 0.362 µg/mL) | Dose-dependent effect | O=c1cc(-c2ccc(OCCOCCN(CCOCCOc3ccc(-c4cc(=O)c5ccccc5o4)cc3)Cc3ccccc3)cc2)oc2ccccc12 | 139 | > 63000 | 58.9 | 148 | 85 | > 75 | 574 | Ratio [2]: 2.1; EC50 [3]: 90 nM; Ki [4]: 280 nM; EC50 [5]: 131 nM; EC50 [7]: 173 nM; EC50 [8]: 179 nM; fold change (FC) [9]: 1.7; fold change (FC) [11]: 2.1; fold induction at 200 µM [12]: 2.7; Ratio [16]: 3.8; Ki [18]: 340 nM; EC50 [20]: 95 nM
3 |  |  | O=c1cc(-c2ccc(OCCOCCNCCOCCOc3ccc(-c4cc(=O)c5ccccc5o4)cc3)cc2)oc2ccccc12 | 139 | 2400 | 72.9 | 305 | 5.9 | 3.3 | 19.3 | 

Reference: ChEMBL document CHEMBL2203168, “Amine linked flavonoid dimers as modulators for P-glycoprotein-based multidrug resistance: structure-activity relationship and mechanism of modulation” (J Med Chem, 2012)
